Source: ChEMBL document CHEMBL1153250, “Discovery and SAR of novel, potent and selective hexahydrobenzonaphthyridinone inhibitors of poly(ADP-ribose)polymerase-1 (PARP-1)” (Bioorg Med Chem Lett, 2010)
Active and inactive are the calls of the source. The rule behind the calls is not given here.

Tests used:
[1] = target: T1, Poly [ADP-ribose] polymerase 1 (Homo sapiens, UniProt P09874); assay: Inhibition of human PARP1 by scintillation proximity assay
[2] = target: T1, Poly [ADP-ribose] polymerase 1; assay: Inhibition of PARP1 in human HeLa cells assessed as inhibition of hydrogen peroxide-induced poly(ADP-ribosyl)ation; assay type: cell-based
[3] = Inhibition of Tankyrase at 1 uM
[4] = target: T2, Poly [ADP-ribose] polymerase tankyrase-1 (Homo sapiens, UniProt O95271); assay: Inhibition of Tankyrase 1
T2 sequence (O95271 whole entry): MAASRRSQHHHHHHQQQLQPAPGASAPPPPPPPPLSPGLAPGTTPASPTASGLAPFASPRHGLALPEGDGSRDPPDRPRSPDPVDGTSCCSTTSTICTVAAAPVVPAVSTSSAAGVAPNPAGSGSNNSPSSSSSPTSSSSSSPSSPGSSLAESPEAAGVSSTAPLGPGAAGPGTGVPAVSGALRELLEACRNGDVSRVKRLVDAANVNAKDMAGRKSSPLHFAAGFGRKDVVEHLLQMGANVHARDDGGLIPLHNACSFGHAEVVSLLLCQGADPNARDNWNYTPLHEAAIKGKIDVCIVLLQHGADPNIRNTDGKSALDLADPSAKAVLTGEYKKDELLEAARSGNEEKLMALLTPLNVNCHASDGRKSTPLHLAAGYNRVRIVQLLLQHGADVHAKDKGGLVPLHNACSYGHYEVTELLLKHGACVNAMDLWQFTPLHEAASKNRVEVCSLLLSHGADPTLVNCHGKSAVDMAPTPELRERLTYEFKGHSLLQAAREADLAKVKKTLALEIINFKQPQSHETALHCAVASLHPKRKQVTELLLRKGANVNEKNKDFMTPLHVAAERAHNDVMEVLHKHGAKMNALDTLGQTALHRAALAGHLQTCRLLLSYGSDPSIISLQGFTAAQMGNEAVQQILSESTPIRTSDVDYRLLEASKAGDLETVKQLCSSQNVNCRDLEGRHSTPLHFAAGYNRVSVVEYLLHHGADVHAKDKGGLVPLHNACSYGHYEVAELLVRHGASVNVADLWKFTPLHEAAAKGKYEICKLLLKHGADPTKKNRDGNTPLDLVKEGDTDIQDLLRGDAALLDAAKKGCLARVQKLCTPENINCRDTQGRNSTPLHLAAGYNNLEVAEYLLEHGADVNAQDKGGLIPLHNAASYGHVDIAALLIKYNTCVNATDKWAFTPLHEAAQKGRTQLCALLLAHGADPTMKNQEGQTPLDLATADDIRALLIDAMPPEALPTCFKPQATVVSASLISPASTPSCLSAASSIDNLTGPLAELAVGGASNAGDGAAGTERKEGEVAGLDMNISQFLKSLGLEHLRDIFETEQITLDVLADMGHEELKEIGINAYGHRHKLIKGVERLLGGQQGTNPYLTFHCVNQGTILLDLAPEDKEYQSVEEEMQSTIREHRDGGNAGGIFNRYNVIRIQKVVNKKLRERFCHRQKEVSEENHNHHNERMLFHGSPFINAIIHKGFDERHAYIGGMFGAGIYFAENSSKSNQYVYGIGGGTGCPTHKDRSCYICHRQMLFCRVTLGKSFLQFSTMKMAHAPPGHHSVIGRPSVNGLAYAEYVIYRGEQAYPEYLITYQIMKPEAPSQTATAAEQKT

[5] = target: T3, Protein mono-ADP-ribosyltransferase PARP3 (Homo sapiens, UniProt Q9Y6F1); assay: Inhibition of PARP3
T3 sequence (Q9Y6F1 whole entry): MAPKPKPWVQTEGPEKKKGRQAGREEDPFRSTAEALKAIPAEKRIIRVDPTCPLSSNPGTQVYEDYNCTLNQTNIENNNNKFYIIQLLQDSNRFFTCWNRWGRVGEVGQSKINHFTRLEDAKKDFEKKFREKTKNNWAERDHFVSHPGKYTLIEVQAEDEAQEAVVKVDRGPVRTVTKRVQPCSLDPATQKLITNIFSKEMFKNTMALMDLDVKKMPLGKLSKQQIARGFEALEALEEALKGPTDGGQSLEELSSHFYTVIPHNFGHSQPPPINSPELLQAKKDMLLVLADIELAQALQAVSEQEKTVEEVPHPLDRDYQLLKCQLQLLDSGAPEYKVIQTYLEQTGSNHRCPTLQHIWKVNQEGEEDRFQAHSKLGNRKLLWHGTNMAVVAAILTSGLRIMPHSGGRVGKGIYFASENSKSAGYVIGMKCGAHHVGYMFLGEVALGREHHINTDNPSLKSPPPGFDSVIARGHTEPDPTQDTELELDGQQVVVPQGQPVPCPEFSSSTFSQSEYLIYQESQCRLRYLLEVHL

[6] = Inhibition of Cytochrome P450 at 10 uM; assay type: ADME
[7] = target: T4, Poly [ADP-ribose] polymerase 2 (Homo sapiens, UniProt Q9UGN5); assay: Inhibition of PARP2
[8] = target: Protein mono-ADP-ribosyltransferase PARP4 (Homo sapiens, UniProt Q9UKK3); assay: Inhibition of VPARP
[9] = Intrinsic clearance in rat liver microsomes; assay type: ADME, Microsome
[10] = target: Voltage-gated inwardly rectifying potassium channel KCNH2 (Homo sapiens, UniProt Q12809); assay: Binding affinity to potassium channel IKr at 10 uM
[11] = Half life in rat at 3 mg/kg, iv and po; assay type: ADME, organism-based; set-up: dose 3 mg/kg, route oral; details: in vivo
In short: (§1)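 Rats received the compound both intravenously and orally, each at 3 mg/kg. Reported PK parameters are half-life (h), volume of distribution (L/kg), clearance (ml/min/kg), oral bioavailability (%F) and oral AUC (μM h).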

Rattus norvegicus = assay: Volume of distribution in rat at 3 mg/kg, iv and po; assay type: ADME, organism-based; set-up: dose 3 mg/kg, route oral; details: in vivo; in short: as §1
[12] = AUC in rat at 3 mg/kg, po; assay type: ADME, organism-based; set-up: dose 3 mg/kg, route oral; details: plasma; in short: as §1
[13] = Oral bioavailability in rat at 3 mg/kg; assay type: ADME, organism-based; details: in vivo; in short: as §1
[14] = target: T1, Poly [ADP-ribose] polymerase 1; assay: Inhibition of human PARP1 at 1 uM by scintillation proximity assay
[15] = target: T4, Poly [ADP-ribose] polymerase 2; assay: Inhibition of PARP2 at 1 uM

T4 sequence (Q9UGN5 whole entry): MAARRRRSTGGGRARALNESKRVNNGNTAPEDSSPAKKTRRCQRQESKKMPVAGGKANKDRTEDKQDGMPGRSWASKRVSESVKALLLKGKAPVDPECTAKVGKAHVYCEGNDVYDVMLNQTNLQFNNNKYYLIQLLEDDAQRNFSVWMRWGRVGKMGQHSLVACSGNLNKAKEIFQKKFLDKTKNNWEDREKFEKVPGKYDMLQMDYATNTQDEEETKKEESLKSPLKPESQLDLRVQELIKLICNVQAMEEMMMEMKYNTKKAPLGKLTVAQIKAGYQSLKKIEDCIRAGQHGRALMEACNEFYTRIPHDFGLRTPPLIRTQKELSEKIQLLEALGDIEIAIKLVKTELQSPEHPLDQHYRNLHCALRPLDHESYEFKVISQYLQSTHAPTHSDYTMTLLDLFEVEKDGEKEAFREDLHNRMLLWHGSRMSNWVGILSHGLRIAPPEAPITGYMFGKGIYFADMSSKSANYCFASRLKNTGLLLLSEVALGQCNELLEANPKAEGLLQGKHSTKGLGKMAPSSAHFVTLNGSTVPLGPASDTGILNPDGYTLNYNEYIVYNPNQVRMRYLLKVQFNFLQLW
T1 sequence (P09874 whole entry): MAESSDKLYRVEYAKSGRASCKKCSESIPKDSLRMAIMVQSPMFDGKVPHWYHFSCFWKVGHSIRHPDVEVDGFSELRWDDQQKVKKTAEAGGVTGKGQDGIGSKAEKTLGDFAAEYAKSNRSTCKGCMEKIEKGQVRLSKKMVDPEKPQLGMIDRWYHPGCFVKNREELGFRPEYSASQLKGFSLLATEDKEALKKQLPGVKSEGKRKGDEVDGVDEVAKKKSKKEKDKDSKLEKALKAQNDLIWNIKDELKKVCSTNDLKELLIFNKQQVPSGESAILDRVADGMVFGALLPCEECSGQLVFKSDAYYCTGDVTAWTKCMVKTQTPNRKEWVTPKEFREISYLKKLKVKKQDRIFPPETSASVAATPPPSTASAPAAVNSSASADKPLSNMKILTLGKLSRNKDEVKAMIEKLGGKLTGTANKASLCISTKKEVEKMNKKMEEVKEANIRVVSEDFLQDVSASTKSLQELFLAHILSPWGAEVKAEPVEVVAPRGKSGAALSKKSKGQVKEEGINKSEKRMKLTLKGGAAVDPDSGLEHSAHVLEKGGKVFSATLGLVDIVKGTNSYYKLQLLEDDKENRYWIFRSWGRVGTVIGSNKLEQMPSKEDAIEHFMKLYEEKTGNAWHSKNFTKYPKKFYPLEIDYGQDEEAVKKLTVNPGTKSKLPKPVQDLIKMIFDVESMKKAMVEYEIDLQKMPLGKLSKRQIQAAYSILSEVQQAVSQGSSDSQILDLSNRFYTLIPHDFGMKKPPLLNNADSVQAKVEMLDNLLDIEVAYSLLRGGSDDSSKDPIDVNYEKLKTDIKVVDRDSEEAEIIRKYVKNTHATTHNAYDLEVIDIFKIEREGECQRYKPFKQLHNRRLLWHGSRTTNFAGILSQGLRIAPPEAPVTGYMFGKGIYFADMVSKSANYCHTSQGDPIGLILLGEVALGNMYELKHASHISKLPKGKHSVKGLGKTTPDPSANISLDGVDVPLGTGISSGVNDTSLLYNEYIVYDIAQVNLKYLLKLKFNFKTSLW
Sequence of Voltage-gated inwardly rectifying potassium channel KCNH2 (Q12809 whole entry): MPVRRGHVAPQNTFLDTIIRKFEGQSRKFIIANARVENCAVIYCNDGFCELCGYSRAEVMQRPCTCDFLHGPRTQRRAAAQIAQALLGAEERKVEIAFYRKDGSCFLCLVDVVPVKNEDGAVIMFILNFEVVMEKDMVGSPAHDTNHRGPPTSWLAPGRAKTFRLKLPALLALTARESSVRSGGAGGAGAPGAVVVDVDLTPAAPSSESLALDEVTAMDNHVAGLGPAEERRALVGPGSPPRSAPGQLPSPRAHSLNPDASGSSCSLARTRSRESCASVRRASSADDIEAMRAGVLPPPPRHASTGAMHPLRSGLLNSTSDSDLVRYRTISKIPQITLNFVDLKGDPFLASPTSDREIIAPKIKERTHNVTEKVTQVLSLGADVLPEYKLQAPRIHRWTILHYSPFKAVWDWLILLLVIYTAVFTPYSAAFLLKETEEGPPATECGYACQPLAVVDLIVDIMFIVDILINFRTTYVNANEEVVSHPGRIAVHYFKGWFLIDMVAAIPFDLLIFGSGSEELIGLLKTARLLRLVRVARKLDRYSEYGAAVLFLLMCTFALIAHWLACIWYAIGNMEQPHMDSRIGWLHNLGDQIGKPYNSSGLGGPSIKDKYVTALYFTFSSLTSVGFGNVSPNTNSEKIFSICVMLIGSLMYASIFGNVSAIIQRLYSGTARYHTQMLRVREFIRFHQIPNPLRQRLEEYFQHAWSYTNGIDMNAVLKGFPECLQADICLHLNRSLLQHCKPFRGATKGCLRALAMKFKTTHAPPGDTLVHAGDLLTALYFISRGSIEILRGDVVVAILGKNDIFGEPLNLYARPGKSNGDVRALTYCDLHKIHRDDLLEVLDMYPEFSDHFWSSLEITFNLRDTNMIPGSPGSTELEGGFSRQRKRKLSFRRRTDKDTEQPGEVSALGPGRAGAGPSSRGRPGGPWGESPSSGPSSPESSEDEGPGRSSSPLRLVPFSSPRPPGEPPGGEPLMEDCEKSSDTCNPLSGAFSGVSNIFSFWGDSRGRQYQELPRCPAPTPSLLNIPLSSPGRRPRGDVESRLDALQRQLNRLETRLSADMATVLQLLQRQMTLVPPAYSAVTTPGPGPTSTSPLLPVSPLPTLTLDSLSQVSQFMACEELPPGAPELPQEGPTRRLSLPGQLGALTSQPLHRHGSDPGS
Sequence of Protein mono-ADP-ribosyltransferase PARP4 (Q9UKK3 whole entry): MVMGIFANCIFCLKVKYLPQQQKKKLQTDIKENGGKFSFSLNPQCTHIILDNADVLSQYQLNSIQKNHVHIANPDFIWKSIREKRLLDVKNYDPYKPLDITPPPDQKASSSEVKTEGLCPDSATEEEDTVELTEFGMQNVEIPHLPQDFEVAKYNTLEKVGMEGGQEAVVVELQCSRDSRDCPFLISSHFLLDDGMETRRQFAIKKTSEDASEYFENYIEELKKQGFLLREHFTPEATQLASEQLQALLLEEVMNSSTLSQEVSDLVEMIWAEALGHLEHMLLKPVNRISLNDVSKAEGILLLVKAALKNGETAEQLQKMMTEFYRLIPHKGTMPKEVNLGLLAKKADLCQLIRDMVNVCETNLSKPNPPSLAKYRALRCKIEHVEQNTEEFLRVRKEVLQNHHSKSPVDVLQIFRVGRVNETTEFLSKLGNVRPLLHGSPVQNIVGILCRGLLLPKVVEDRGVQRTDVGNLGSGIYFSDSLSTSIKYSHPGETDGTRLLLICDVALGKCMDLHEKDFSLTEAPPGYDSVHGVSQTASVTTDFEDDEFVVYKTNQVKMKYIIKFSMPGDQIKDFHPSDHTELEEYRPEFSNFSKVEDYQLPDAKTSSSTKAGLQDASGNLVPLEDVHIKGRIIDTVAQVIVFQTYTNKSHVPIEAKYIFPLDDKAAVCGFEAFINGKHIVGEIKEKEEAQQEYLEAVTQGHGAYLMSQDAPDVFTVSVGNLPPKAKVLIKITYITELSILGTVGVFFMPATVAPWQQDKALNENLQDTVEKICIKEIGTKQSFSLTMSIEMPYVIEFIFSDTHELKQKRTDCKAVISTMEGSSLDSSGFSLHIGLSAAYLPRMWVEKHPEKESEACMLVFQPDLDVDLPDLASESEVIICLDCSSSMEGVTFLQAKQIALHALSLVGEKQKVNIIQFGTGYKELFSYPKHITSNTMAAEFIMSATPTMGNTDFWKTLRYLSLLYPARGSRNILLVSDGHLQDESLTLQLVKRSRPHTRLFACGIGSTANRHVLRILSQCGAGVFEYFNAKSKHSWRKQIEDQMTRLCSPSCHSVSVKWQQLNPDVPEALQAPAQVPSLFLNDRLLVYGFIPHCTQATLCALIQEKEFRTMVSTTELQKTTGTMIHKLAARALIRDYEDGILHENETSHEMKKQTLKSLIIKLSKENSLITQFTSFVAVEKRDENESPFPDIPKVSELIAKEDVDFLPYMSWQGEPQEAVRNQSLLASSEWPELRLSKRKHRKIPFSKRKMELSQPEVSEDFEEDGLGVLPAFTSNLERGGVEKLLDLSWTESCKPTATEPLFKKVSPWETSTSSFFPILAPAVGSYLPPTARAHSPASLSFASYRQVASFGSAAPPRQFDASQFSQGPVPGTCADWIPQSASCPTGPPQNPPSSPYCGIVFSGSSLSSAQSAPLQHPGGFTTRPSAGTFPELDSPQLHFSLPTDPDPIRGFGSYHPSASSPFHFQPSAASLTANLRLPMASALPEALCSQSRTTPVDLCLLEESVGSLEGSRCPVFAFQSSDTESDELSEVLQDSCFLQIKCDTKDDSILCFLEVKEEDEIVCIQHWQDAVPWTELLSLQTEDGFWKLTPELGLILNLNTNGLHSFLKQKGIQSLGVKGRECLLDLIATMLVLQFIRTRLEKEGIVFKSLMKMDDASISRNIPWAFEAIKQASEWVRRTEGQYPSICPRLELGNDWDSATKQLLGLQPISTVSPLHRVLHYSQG

Structure (SMILES)	IC50 [1] [nM]	EC50 [2] [nM]	also measured
O=C1NCC2c3c(cccc31)CCN2C(=O)Cc1ccccc1Cl (stereo not drawn)	16	900	–
O=C1NCC2c3c(cccc31)CCN2C(=O)c1cccc(C(=O)N2CCCNCC2)c1 (stereo not drawn)	50	–	–
O=C1NCC2c3c(cccc31)CCN2C(=O)C1CCNC1 (stereo not drawn)	1	3200	–
O=C1NCC2c3c(cccc31)CCN2Cc1ccccc1 (stereo not drawn)	190	5200	–
COc1ccccc1CC(=O)N1CCc2cccc3c2C1CNC3=O (stereo not drawn)	27	1700	–
CN(C)C(=O)CCC(=O)N1CCc2cccc3c2C1CNC3=O (stereo not drawn)	9	2800	–
O=C1NCC2c3c(cccc31)CCN2C(=O)OCc1ccccc1 (stereo not drawn)	14	130	–
CCN(CC)Cc1ccc(C(=O)N2CCc3cccc4c3C2CNC4=O)cc1 (stereo not drawn)	13	310	–
Cn1cc(CCC(=O)N2CCc3cccc4c3C2CNC4=O)cn1 (stereo not drawn)	14	420	–
O=C1NCC2c3c(cccc31)CCN2S(=O)(=O)Cc1ccccc1 (stereo not drawn)	83	2700	–
O=C1NCC2c3c(cccc31)CCN2C(=O)c1ccc(Cl)cc1 (stereo not drawn)	7	260	–
O=C1NCC2NCCc3cccc1c32 (stereo not drawn)	140	–	inhibition [3]: 11%
O=C1NCC2c3c(cccc31)CCN2C(=O)C1CNC1 (stereo not drawn)	1	660	–
O=C1NCC2c3c(cccc31)CCN2C(=O)CCc1cnccn1 (stereo not drawn)	6	330	IC50 [4]: 2000 nM; IC50 [5]: 70 nM; Activity [6]: Not Active; IC50 [7]: 1 nM; IC50 [8]: 660 nM; microsomal CLint [9]: 24 µL/min/mg; Activity [10]: Not Active; half-life [11]: 1.2 h; Vd (Rattus norvegicus): 2 L/kg
O=C1NCC2c3c(cccc31)CCN2C(=O)c1ccccc1 (stereo not drawn)	4	840	–
O=C1NCC2c3c(cccc31)CCN2C(=O)Cc1ccccn1 (stereo not drawn)	13	230	–
O=C1NCC2c3c(cccc31)CCN2C(=O)Cc1ccc(OCc2ccccc2)cc1 (stereo not drawn)	16	580	–
O=C1NCC2c3c(cccc31)CCN2C(=O)[C@@H]1CCCN1 (stereo partly drawn)	4	180	–
O=C1NCC2c3c(cccc31)CCN2C(=O)Oc1ccccc1 (stereo not drawn)	9	1400	–
COc1cccc(CC(=O)N2CCc3cccc4c3C2CNC4=O)c1 (stereo not drawn)	5	1200	–
O=C1NCC2c3c(cccc31)CCN2C(=O)CN1CCC(c2ccccc2)CC1 (stereo not drawn)	0.5	410	–
O=C1NCC2c3c(cccc31)CCN2C(=O)CCn1cnc2ccccc21 (stereo not drawn)	1	1600	–
O=C1NCC2c3c(cccc31)CCN2C(=O)c1ccc(C(=O)N2CCCNCC2)cc1 (stereo not drawn)	130	–	–

Structure (SMILES)	IC50 [1] [nM]	EC50 [2] [nM]	also measured
O=C1NCC2c3c(cccc31)CCN2C(=O)NCc1ccccc1 (stereo not drawn)	12	690	–
O=C1NCC2c3c(cccc31)CCN2C(=O)CN1CCCCC1 (stereo not drawn)	6	280	microsomal CLint [9]: 18 µL/min/mg
O=C1NCC2c3c(cccc31)CCN2C(=O)Cc1ccccc1 (stereo not drawn)	8	230	–
O=C1NCC2c3c(cccc31)CCN2C(=O)Cc1cccnc1 (stereo not drawn)	1	360	IC50 [4]: 3500 nM; IC50 [5]: 50 nM; Activity [6]: Not Active; IC50 [7]: 1 nM; IC50 [8]: 440 nM; microsomal CLint [9]: 3 µL/min/mg; Activity [10]: Not Active; AUC [12]: 2.3 µM·h; half-life [11]: 1.7 h; bioavailability [13]: 51%; Vd (Rattus norvegicus): 3 L/kg
O=C1NCC2c3c(cccc31)CCN2C(=O)Cc1ccc(Cl)cc1 (stereo not drawn)	5	650	–
O=C1NCC2c3c(cccc31)CCN2C(=O)c1ccccc1Cl (stereo not drawn)	35	–	–
Cc1c(CC(=O)N2CCc3cccc4c3C2CNC4=O)sc2ccccc12 (stereo not drawn)	13	1300	–
O=C1NCC2c3c(cccc31)CCN2C(=O)c1cccc(Cl)c1 (stereo not drawn)	37	–	–
COc1ccc(CC(=O)N2CCc3cccc4c3C2CNC4=O)cc1 (stereo not drawn)	6	160	–
CN1CCN(CC(=O)N2CCc3cccc4c3C2CNC4=O)CC1 (stereo not drawn)	97	3500	–
O=C1NCC2c3c(cccc31)CCN2C(=O)CCc1ccccc1 (stereo not drawn)	4	350	–
O=C1NCC2c3c(cccc31)CCN2C(=O)CN1CCN(c2ccccc2)CC1 (stereo not drawn)	11	440	–
CC(=O)N1CCC[C@H]1C(=O)N1CCc2cccc3c2C1CNC3=O (stereo partly drawn)	14	2800	–
O=C1NCC2c3c(cccc31)CCN2C(=O)Nc1ccccc1 (stereo not drawn)	11	1100	–
Cc1csc(CC(=O)N2CCc3cccc4c3C2CNC4=O)n1 (stereo not drawn)	6	2900	–
O=C(O)CCCC(=O)N1CCc2cccc3c2C1CNC3=O (stereo not drawn)	15	5000	–
Nc1cccc2c1CCNC2=O	0.5	–	–
O=C1NCC2c3c(cccc31)CCN2C(=O)C1CCCC1 (stereo not drawn)	11	550	–
O=C1NCC2c3c(cccc31)CCN2C(=O)Cc1ccc(Br)cc1 (stereo not drawn)	7	200	–
O=C1NCC2c3c(cccc31)CCN2C(=O)Cc1cccc(Cl)c1 (stereo not drawn)	5	1100	–
O=C1CC2NCCc3cccc(c32)N1 (stereo not drawn)	–	–	inhibition [14]: inactive; inhibition [15]: inactive
O=C1NCC2c3c(cccc31)CCN2C(=O)Cc1ccncc1 (stereo not drawn)	10	4600	–
N#Cc1ccc(CC(=O)N2CCc3cccc4c3C2CNC4=O)cc1 (stereo not drawn)	9	200	–
